Reference: ChEMBL document CHEMBL4190293, “Anti-inflammatory Meroterpenoids from Baeckea frutescens” (J Nat Prod, 2017)
The source made the active and inactive calls. No cut-off for these calls is given here.

Experiments:
[1] = tested on: RAW264.7; assay: Antiinflammatory activity in mouse RAW264.7 cells assessed as inhibition of LPS-stimulated nitric oxide production pretreated for 2 hrs followed by LPS-stimulation measured after 20 hrs by Griess assay; assay type: functional, cell-based
Method in brief: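 Murine RAW 264.7 macrophages in DMEM with 10% FBS, seeded at 1 × 10^5 cells/well and grown 12 h. Pretreated with compound for 2 h, then given LPS (1 μg/mL) for 20 h; L-NMMA as positive control. Supernatant nitrite mixed 1:1 with Griess reagent, 10 min at room temperature, absorbance read at 540 nm. IC50 from three independent replicates. Viability checked by Alamar Blue after 20 h.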

[2] = tested on: RAW264.7; assay: Antiinflammatory activity in mouse RAW264.7 cells assessed as inhibition of LPS-stimulated IL-6 expression at 0.2 to 0.8 uM pretreated for 2 hrs followed by LPS-stimulation measured after 18 hrs by ELISA; assay type: functional, cell-based
Method in brief: (§1)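 RAW 264.7 cells seeded at 1 × 10^6 cells/well in serum-free DMEM for 12 h. Cells pretreated with test compound at 0.2, 0.4 or 0.8 μM for 2 h, then stimulated with LPS (1 μg/mL) for 18 h. TNF-α and IL-6 in the culture supernatant measured by ELISA kit. Mean ± SD of three independent experiments; one-way ANOVA with Dunnett's post hoc test.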

[3] = molecular target: Transcription factor p65 (Mus musculus) (UniProt Q04207); assay: Inhibition of NF-kappaB p65 nuclear translocation in LPS-stimulated mouse RAW264.7 cells pretreated for 2 hrs followed by LPS-stimulation measured after 16 hrs by Western blot analysis; assay type: cell-based
Method in brief: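 RAW 264.7 cells exposed to compound at 0.2, 0.4 or 0.8 μM for 2 h, then given 1 μg/mL LPS, or left unstimulated, for 16 h. Lysates made in RIPA buffer, protein quantified by BCA, run on 10% SDS-PAGE and transferred to PVDF. Blots probed for NF-κB p65 with lamin B as internal control, primary antibodies at 4 °C overnight. Mean ± SD of three independent experiments.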

[4] = tested on: RAW264.7; assay: Antiinflammatory activity in mouse RAW264.7 cells assessed as inhibition of LPS-stimulated TNFalpha expression pretreated for 2 hrs followed by LPS-stimulation measured after 18 hrs by ELISA; assay type: functional, cell-based; method in brief: as §1

Sequence of Transcription factor p65 (Mus musculus) (Q04207 whole entry): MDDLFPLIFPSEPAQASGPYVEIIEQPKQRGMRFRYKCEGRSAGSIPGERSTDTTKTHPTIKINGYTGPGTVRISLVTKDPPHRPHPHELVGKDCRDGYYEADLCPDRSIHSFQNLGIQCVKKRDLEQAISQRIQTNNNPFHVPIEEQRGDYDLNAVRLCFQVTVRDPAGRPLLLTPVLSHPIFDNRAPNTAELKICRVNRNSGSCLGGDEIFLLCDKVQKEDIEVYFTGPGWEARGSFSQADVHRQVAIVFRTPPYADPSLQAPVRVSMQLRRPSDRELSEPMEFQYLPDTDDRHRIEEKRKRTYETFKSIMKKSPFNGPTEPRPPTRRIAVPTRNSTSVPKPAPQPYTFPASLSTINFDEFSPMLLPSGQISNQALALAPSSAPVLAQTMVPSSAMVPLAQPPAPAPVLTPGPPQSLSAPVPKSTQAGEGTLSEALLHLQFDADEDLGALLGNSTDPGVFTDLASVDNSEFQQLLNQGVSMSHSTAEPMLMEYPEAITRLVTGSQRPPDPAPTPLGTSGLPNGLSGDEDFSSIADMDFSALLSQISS

| Structure (SMILES) | IC50 [1] [µM] | also measured |
| --- | --- | --- |
| COC1=C(C)C(=O)C2=C(O[C@]3(C=C4[C@H](C(C)C)CC[C@@H](C)[C@H]4CC3)C[C@@H]2C(C)C)C1(C)C | > 50 | – |
| C=C1CC[C@@H]2[C@H](C(C)C)C3=C(O[C@@]2(C)CC[C@@H]2[C@@H]1CC2(C)C)C(C)(C)C(OC)=C(C)C3=O | > 50 | – |
| COC1=C(C)C(=O)C2=C(O[C@]3(CC[C@]45[C@H]([C@H](C(C)C)CC[C@H]4C)[C@@H]35)C[C@H]2C(C)C)C1(C)C | 30.5 | – |
| COC1=C(C)C(=O)C2=C(O[C@@]3(C=C4[C@H](C(C)C)CC[C@@H](C)[C@H]4CC3)C[C@H]2C(C)C)C1(C)C | > 50 | – |
| CNC(=N)NCCC[C@H](N)C(=O)O [TILARGININE] | 30.9 | – |
| COC1=C(C)C(=O)C2=C(O[C@@]3(C=C4[C@H](C(C)C)CC[C@@H](C)[C@H]4CC3)C[C@@H]2C(C)C)C1(C)C | 18.8 | – |

Now those with a lower IC50 [1], led by results:

| IC50 [1] [µM] | Structure (SMILES) | also measured |
| --- | --- | --- |
| 15.2 | COC1=C(C)C(=O)C2=C(O[C@@]3(CC[C@]45[C@H]([C@H](C(C)C)CC[C@H]4C)[C@@H]35)C[C@@H]2C(C)C)C1(C)C | – |
| 1.8 | COC1=C(C)C2=C(C(=O)C1(C)C)[C@H](C(C)C)C[C@@]1(CC[C@@]3(C(C)C)C[C@@H]13)O2 (racemic) | – |
| 2.07 | COC1=C(C)C(=O)[C@@]2(CC=C(CCC=C(C)C)C[C@H]2C(C)C)C(=O)C1(C)C (racemic) | – |
| 3.7 | COC1=C(C)C(=O)C2=C(O[C@]3(CC[C@@H]4C[C@@H]3C4(C)C)C[C@@H]2C(C)C)C1(C)C | – |
| 6.5 | COC1=C(C)C(=O)[C@]2(CC(CCC=C(C)C)=CC[C@H]2C(C)C)C(=O)C1(C)C (racemic) | – |
| 0.36 | COC1=C(C)C2=C(C(=O)C1(C)C)[C@@H](C(C)C)C[C@]1(CC[C@@]3(C(C)C)C[C@@H]13)O2 | inhibition [2]: inactive; inhibition [3]: Dose-dependent effect; inhibition [4]: Dose-dependent effect |
